Assay results collected from several papers.
Compare with care: the assays were run in different laboratories.
Target: Mitogen-activated protein kinase kinase kinase kinase 5 (MAP4K5, Homo sapiens, UniProt Q9Y4K4)

SMILES | effect on | method | tested at | remaining binding [%]
CCN1CCN(Cc2ccc(C(=O)Nc3ccc(C)c(Oc4ccc5c(c4)CC(=O)N5)c3)cc2C(F)(F)F)CC1 | binding | competition with immobilised ligand | 1 µM | 100
Nc1c(C(=O)NCc2ccc(C(=O)NCCCC3CCCCC3)cc2)cnn1-c1ccccc1 | cell-free assay | competition with immobilised ligand | 0.1 µM | 100
c1cnn2ncc(-c3ccnc(N4CCC45COC5)n3)c2c1 | binding | – | 1 µM | 94
O=C(NCCCN1CCOCC1)c1ccc(Nc2ncc(Cl)c(-c3ccc(Cl)s3)n2)cc1 | binding | competition with immobilised ligand | 1 µM | 63
COc1ccc2c(O[C@@H]3C[C@H]4C(=O)N[C@]5(C(=O)O)CC5/C=C\CCCCC[C@H](NC(=O)OC5CCCC5)C(=O)N4C3)cc(-c3csc(NC(=O)C(C)C)n3)nc2c1C (stereo partly drawn) | cell-free assay | competition with immobilised ligand | 1 µM | 100
C[C@@H](c1ccc(-n2cnc3c(N)ncnc32)cc1)N1CCc2nn(C)c(Cc3ccccc3)c2C1=O | binding | competition with immobilised ligand | 0.1 µM | 87
C=CC(=O)N1CCC(C(=O)NCC(=O)N2CCN(c3nc(-c4cnc(N)nc4C(F)F)nc(N4CCOCC4)n3)CC2)CC1 | binding | competition with immobilised ligand | 1 µM | 95
CC1CCCN1c1nccc(-c2cnn3ncccc23)n1 (stereo not drawn) | binding | – | 1 µM | 100
COc1cnc(Nc2cccc(S(N)(=O)=O)c2)nc1N1CCN(c2ccccc2)CC1 | binding | competition with immobilised ligand | 1 µM | 100
O=C(NCc1ncc(C(F)(F)F)cc1Cl)c1ccc2c(c1)C1(CCS(=O)(=O)CC1)[C@@H](C1CC1)N2S(=O)(=O)c1ccc(F)cc1 | cell-free assay | competition with immobilised ligand | 1 µM | 100
O=C(c1ccc(Nc2ncc(Cl)c(-c3ccc(Cl)s3)n2)cc1)N1CCC(N2CCCC2)CC1 | binding | competition with immobilised ligand | 1 µM | 45
O=C(NCC1CCOCC1)c1n[nH]cc1NC(=O)c1c(F)cccc1F | binding | competition with immobilised ligand | 1 µM | 89
C[C@@H]1CCN(c2nccc(-c3cnn4ncccc34)n2)C1 | binding | – | 1 µM | 93
FC(F)(F)Oc1cccc(-c2cnc3ccc(-c4ccncc4)nn23)c1 | cell-free assay | competition with immobilised ligand | 5 µM | 77
CN(c1nccc(-c2cnn3ncccc23)n1)C1CC1 | binding | – | 1 µM | 3.2
O=C(O)[C@@H]1[C@@H](Cn2nnc3ccccc3c2=O)CC[C@H]1C(=O)c1ccc(OCCC2CCOCC2)cc1 | cell-free assay | competition with immobilised ligand | 1 µM | 100
CNC(=O)[C@@H]1CC[C@@H](n2c(-c3ccc4cnccc4c3)nc3ccc(C(=O)NCc4cccc(C(N)=O)c4)cc32)C1 | binding | competition with immobilised ligand | 1 µM | 100
CC(=O)c1c(NS(C)(=O)=O)c2cc(-c3ccc(Cl)cc3)c(-c3ccc(Cl)cc3Cl)nc2n(C)c1=O | cell-free assay | competition with immobilised ligand | 1 µM | 100
N[C@@H]1CCN(c2nccc(-c3cnn4ncccc34)n2)C1 | binding | – | 1 µM | 100
Cc1c(NC(=O)c2cc(C(N)=O)nc3cc(F)ccc23)c(C(F)(F)F)nn1Cc1ccc(C#N)cc1 | cell-free assay | competition with immobilised ligand | 1 µM | 74
CN(C)c1ncc(F)c(-c2cnn3ncccc23)n1 | binding | – | 1 µM | 100
